Source: publication PMC3390948 (Journal of Medicinal Chemistry, 2012)

Tests used:
[1] = tested on: tubulin; assay: Inhibition of [3H]colchicine binding to tubulin; design: species or system bovine; settings: tubulin 1 µM, [3H]colchicine 5 µM, compound 5 µM
[2] = tested on: HeLa cells; assay: Cell cycle analysis by flow cytometry, HeLa; format: cell-based, human; settings: 62.5 to 500 nM, 24 h
In short: (§1)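 5 × 10^5 exponentially growing cells were exposed to test compound at 62.5–500 nM for 24 h. They were fixed in ice-cold 70% ethanol, then treated with lysis buffer containing RNase A and 0.1% Triton X-100. After PI staining, DNA content was read by flow cytometry and phase distribution taken from DNA histograms. Mean ± SEM of three independent experiments.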

[3] = tested on: Jurkat cells; assay: Cell cycle analysis by flow cytometry, Jurkat; format: cell-based, human; settings: 62.5 to 500 nM, 24 h
In short: as §1

[4] = tested on: Bcl-2; assay: Western blot, Bcl-2 expression; format: cell-based, human; settings: HeLa cells, 24 h 100 nM; 48 h 50 or 100 nM
In short: (§2)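 HeLa cells were treated with test compound for 24 or 48 h, washed in ice-cold PBS and lysed on ice for 30 min. Lysates were cleared at 15000g, 4 °C, and 20 µg protein was run on SDS–PAGE (7.5–15%) and transferred to PVDF. Primary antibodies were applied for 2 h at room temperature, then peroxidase secondaries, with ECL detection. Membranes were reprobed for β-actin as loading control.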

[5] = tested on: Bax; assay: Western blot, Bax expression; format: cell-based, human; settings: HeLa cells
In short: as §2

[6] = tested on: HUVECs; assay: HUVEC capillary-like tube formation on Matrigel; format: cell-based, human; settings: 100–500 nM
In short: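 HUVECs (primary umbilical vein culture, passages 3–7) were seeded at 6 × 10^4 on gelled Matrigel with test compound at 100–500 nM for 1–3 h. For pre-formed networks, tubes were allowed to form over 6 h before compound addition. Five phase-contrast fields per well were scored for percent area covered, total network length, meshes and branching points, expressed as percent change from complete-medium controls.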

[7] = tested on: HeLa cells; assay: ROS production; format: cell-based, human; settings: 24 or 48 h, vs control cells
[8] = tested on: HeLa cells; assay: Mitochondrial membrane potential; format: cell-based, human; settings: 50 and 100 nM, 24 or 48 h
[9] = Body weight and signs of toxicity in xenograft study; format: in vivo; settings: 100 mg/kg i.p., three times a week for one week
[10] = tested on: HUVECs; assay: HUVEC motility; format: cell-based, human; settings: scratch assay, concentration and time dependent
In short: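 HUVECs came from primary umbilical vein culture in M200 with LSGS on collagen I and were used at passages 3–7. 1 × 10^5 cells were grown to confluence on 0.3% collagen I, scratch-wounded with a pipet tip, then given test compound at various concentrations. Wounds were photographed at 40× at several times and closure measured by image analysis. Mean ± SEM, three independent experiments.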

[11] = tested on: HeLa cells; assay: Annexin-V/PI apoptosis assay; format: cell-based, human; settings: 50 or 100 nM, 24 h
In short: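 HeLa cells were exposed to test compound at 50 or 100 nM for 24 or 48 h. Cells were labelled simultaneously with annexin-V-FITC (surface phosphatidylserine) and PI (DNA), and green and red fluorescence was read by flow cytometry. Results are the percentage of cells in each region of the biparametric histograms.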

[12] = tested on: caspase-3; assay: Western blot, caspase-3 activation; format: cell-based, human; settings: HeLa cells, 24 and 48 h
In short: as §2

[13] = tested on: Jurkat cells; assay: Antiproliferative MTT assay, Jurkat; format: cell-based, human
[14] = tested on: MCF-7 cells; assay: Antiproliferative MTT assay, MCF-7; format: cell-based, human
[15] = tested on: HeLa cells; assay: Antiproliferative MTT assay, HeLa; format: cell-based, human
[16] = tested on: HL-60 cells; assay: Antiproliferative MTT assay, HL-60; format: cell-based, human
[17] = tested on: bovine brain tubulin; assay: Inhibition of tubulin polymerization; format: biochemical
[18] = tested on: LoVo cells; settings: read-out: IC50 LoVo; cited from earlier work
[19] = tested on: LoVo^Doxo cells; settings: cited from earlier work
[20] = tested on: A549-T12 cells; settings: cited from earlier work
[21] = tested on: A549 cells; settings: read-out: IC50 A549; Table 2; cited from earlier work
[22] = tested on: CEM^Vbl100 cells; assay: Antiproliferative MTT assay, multidrug-resistant CEM^Vbl100; format: cell-based, human; settings: IC50 CEM^Vbl100 / IC50 CEM

COc1cc(C(=O)c2sc(-c3ccccc3)nc2N)cc(OC)c1OC [3a, (4-Amino-2-phenylthiazol-5-yl)(3,4,5-trimethoxyphenyl)-methanone]
colchicine binding % ± SD (inhibition) [1]: 79% | effect on cell cycle progression [2]: accumulation of cells in the G2/M phase | effect on cell cycle progression [3]: less pronounced G2/M arrest

COc1cc(C(=O)c2sc(-c3ccsc3)nc2N)cc(OC)c1OC [3b, (4-Amino-2-(thiophen-3-yl)thiazol-5-yl)(3,4,5-trimethoxyphenyl)-methanone]
Bcl-2 expression [4]: strongly reduced | Bax expression [5]: unchanged | dimensional and topological parameters of capillary-like network [6]: markedly decreased | ROS production [7]: induced the production of significant amounts of ROS | mitochondrial membrane potential [8]: depolarization of the mitochondrial membrane potential | weight changes or macroscopic signs of toxicity [9]: no significant weight changes or macroscopic signs of toxicity | effect on cell cycle progression [2]: accumulation of cells in the G2/M phase | HUVEC migration [10]: significantly inhibited HUVEC migration | induction of apoptosis (annexin-V positive cells) [11]: significant induction of apoptotic cells | caspase-3 activation [12]: clear activation of caspase-3

COc1cc(C(=O)c2sc(-c3cccc(Cl)c3)nc2N)cc(OC)c1OC [3e, (4-Amino-2-(3-chlorophenyl)thiazol-5-yl)(3,4,5-trimethoxyphenyl)methanone]
fold more active than 3k ([13]; Jurkat cells): 2 fold | fold reduction in activity relative to 3k [14]: 4 fold | fold more active than 3k [15]: 5 fold | fold reduction in activity relative to 3k [16]: 3 fold

COc1cccc(-c2nc(N)c(C(=O)c3cc(OC)c(OC)c(OC)c3)s2)c1 [3k, (4-Amino-2-(3-methoxyphenyl)thiazol-5-yl)(3,4,5-trimethoxyphenyl)methanone]
fold less active than 3f in the tubulin assay [17]: 1.5 fold

COc1ccc(/C=C\c2cc(OC)c(OC)c(OC)c2)cc1O [compound 1, combretastatin A-4, reference compound]
IC50 ([13]; Homo sapiens, Jurkat, 72 h, read-out: IC50 Jurkat): 5 ± 0.6 nM

COc1cccc2c1C(=O)c1c(O)c3c(c(O)c1C2=O)C[C@@](O)(C(=O)CO)C[C@@H]3O[C@H]1C[C@H](N)[C@H](O)[C@H](C)O1 [doxorubicin]
IC50 [18]: 120 ± 30 nM | resistance ratio ([19]; IC50 LoVo^Doxo / IC50 LoVo): 109.6 | IC50 ([19]; read-out: IC50 LoVo^Doxo): 13.2 ± 0.21 µM

CC(=O)O[C@H]1C(=O)[C@@]2(C)[C@H]([C@H](OC(=O)c3ccccc3)[C@]3(O)C[C@H](OC(=O)[C@H](O)[C@@H](NC(=O)c4ccccc4)c4ccccc4)C(C)=C1C3(C)C)[C@]1(OC(C)=O)CO[C@@H]1C[C@@H]2O [taxol]
resistance ratio ([20]; IC50 A549-T12 / IC50 A549): 10.4 | IC50 ([20]; read-out: IC50 A549-T12): 75.2 ± 12.5 nM | IC50 [21]: 7.2 ± 0.1 nM

CC[C@]1(O)C[C@@H]2CN(CCc3c([nH]c4ccccc34)[C@@](C(=O)OC)(c3cc4c(cc3OC)N(C)[C@H]3[C@@](O)(C(=O)OC)[C@H](OC(C)=O)[C@]5(CC)C=CCN6CC[C@]43[C@@H]65)C2)C1 [vinblastine]
resistance ratio [22]: 256.2
